# Experimental data: ChEMBL document CHEMBL1125113, “(S)-5-fluoro-8-hydroxy-2-(dipropylamino)tetralin: a putative 5-HT1A-receptor antagonist” (J Med Chem, 1990)
# Assays:
# Rattus norvegicus [1] = test: The effect on the accumulation of 5-HTP in rat brain(limbic), by subcutaneous administration at a dose of 10(umol/kg); assay type: functional
# Summary of the method: (§1)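 Nonpretreated rats received the test drug sc 60 min before death. The decarboxylase inhibitor NSD 1015 (287 µmol/kg sc) was given 30 min before death. Brain 5-HTP and DOPA in limbic and striatal regions were measured by HPLC with electrochemical detection. Values are means ± SEM, with n = 9 controls and 5–7 per experimental group.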
# Rattus norvegicus [2] = test: The effect on the accumulation of 5-HTP in rat brain(striatum), by subcutaneous administration at a dose of 10(umol/kg); assay type: functional; summary of the method: as §1
# [3] = target: T1, 5-hydroxytryptamine receptor 1A (Rattus norvegicus, UniProt P19327); test: Binding affinity towards 5-hydroxytryptamine 1A receptor sites in cortical membranes using [3H]8-OH-DPAT as radioligand; assay type: cell membranes
# T1 sequence (P19327 whole entry): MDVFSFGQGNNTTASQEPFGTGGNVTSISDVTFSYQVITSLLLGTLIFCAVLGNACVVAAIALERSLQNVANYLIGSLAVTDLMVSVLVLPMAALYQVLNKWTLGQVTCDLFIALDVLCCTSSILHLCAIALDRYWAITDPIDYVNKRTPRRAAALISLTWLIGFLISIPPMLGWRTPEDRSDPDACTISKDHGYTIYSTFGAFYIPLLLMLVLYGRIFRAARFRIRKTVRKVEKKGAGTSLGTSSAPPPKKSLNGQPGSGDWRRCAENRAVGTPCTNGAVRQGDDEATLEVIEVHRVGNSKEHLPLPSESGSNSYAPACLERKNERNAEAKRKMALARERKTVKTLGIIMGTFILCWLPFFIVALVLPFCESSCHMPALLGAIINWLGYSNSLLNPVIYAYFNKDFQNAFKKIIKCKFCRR
# [4] = target: T2, Aromatic-L-amino-acid decarboxylase (Homo sapiens) (UniProt P20711); test: The effect on the accumulation of DOPA in rat brain(striatum), by subcutaneous administration at a dose of 10(umol/kg); assay type: functional, organism-based; conditions: target entry is the homologue from another species; summary of the method: as §1
# T2 sequence (whole entry): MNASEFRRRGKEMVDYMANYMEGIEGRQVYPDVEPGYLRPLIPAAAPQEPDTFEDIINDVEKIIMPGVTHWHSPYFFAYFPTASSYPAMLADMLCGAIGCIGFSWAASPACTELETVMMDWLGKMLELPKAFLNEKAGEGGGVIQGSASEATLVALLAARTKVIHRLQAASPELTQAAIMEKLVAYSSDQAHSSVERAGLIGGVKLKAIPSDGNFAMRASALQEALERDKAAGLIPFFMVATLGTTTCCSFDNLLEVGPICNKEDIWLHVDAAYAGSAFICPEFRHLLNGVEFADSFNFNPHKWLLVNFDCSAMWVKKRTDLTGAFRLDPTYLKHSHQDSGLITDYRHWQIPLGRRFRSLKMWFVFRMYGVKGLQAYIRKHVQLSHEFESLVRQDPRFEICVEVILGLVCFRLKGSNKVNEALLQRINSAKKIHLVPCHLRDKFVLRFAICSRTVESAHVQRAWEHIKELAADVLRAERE
# [5] = target: T2, Aromatic-L-amino-acid decarboxylase (Homo sapiens); test: The effect on the accumulation of DOPA in rat brain(limbic), by subcutaneous administration at a dose of 10(umol/kg); assay type: functional, organism-based; conditions: target entry is the homologue from another species; summary of the method: as §1
# Rattus norvegicus [6] = test: The effect on the accumulation of 5-HTP in rat brain(striatum), by subcutaneous administration at a dose of 32(umol/kg); assay type: functional; summary of the method: as §1
# [7] = target: T2, Aromatic-L-amino-acid decarboxylase (Homo sapiens); test: The effect on the accumulation of DOPA in rat brain(striatum), by subcutaneous administration at a dose of 0.32(umol/kg); assay type: functional, organism-based; conditions: target entry is the homologue from another species; summary of the method: as §1
# [8] = target: T2, Aromatic-L-amino-acid decarboxylase (Homo sapiens); test: The effect on the accumulation of DOPA in rat brain(limbic), by subcutaneous administration at a dose of 0.32(umol/kg); assay type: functional, organism-based; conditions: target entry is the homologue from another species; summary of the method: as §1
# Rattus norvegicus [9] = test: The effect on the accumulation of 5-HTP in rat brain(limbic), by subcutaneous administration at a dose of 0.32(umol/kg); assay type: functional; summary of the method: as §1
# Rattus norvegicus [10] = test: The effect on the accumulation of 5-HTP in rat brain(striatum), by subcutaneous administration at a dose of 0.32(umol/kg); assay type: functional; summary of the method: as §1
SMILES,Potencymean (Rattus norvegicus [1]) [ng/g],Potencymean (Rattus norvegicus [2]) [ng/g],Ki [3] [nM],Potencymean [4] [ng/g],Potencymean [5] [ng/g],Potencymean (Rattus norvegicus [6]) [ng/g],Potencymean [7] [ng/g],Potencymean [8] [ng/g],Potencymean (Rattus norvegicus [9]) [ng/g],Potencymean (Rattus norvegicus [10]) [ng/g]
CCCN(CCC)[C@@H]1CCc2c(F)ccc(O)c2C1,<86.5,<59.7,6.1,1190,398,,,,,
CCCN(CCC)[C@H]1CCc2c(F)ccc(O)c2C1,152,,52,< 682,324,91.4,,,,
CCCN(CCC)[C@@H]1CCc2cccc(O)c2C1,,,,,,,909,371,<103,<53.3
